Source: ChEMBL document CHEMBL1914380, “Polyalkoxybenzenes from plants. 5. Parsley seed extract in synthesis of azapodophyllotoxins featuring strong tubulin destabilizing activity in the sea urchin embryo and cell culture assays” (J Med Chem, 2011)
The source made the active and inactive calls. No cut-off for these calls is given here. Where a SMILES comes first, the peptide text is derived from it. The star is where a group is joined. Cbz = O=C(OCc1ccccc1)*; CH2F = FC*

Experiments:
[1] = test system: Jurkat; assay: Cell cycle arrest in human Jurkat cells assessed as accumulation of cells in G0/G1 phase at 2 uM after 24 hrs by propidium iodide staining-based flow cytometry; type: functional
Method in brief: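 Jurkat cells treated 24 h; DNA content after propidium iodide staining measured by flow cytometry for cell cycle distribution.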

[2] = test system: Paracentrotus lividus; assay: Antimitotic activity against Paracentrotus lividus embryo assessed as cleavage alteration treated 10 to 25 mins post fertilization followed by 45 to 60 mins before the first mitotic cycle completion by sea urchin embryo assay; type: functional
[3] = test system: Paracentrotus lividus; assay: Antimitotic activity against Paracentrotus lividus embryo assessed as abnormal gastrula formation at 10 to 20 uM by microscopic analysis; type: functional, organism-based
Method in brief: (§1)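 P. lividus hatched blastulae exposed to compound; larval (pluteus) malformations, gastrulation and morphogenesis abnormalities, and developmental abnormalities/embryo death scored microscopically, the latter after 2.5 h of treatment.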

[4] = test system: Paracentrotus lividus; assay: Induction of apoptosis in Paracentrotus lividus embryo assessed as developmental abnormalities at 40 to 68 uM after 2.5 hrs; type: functional, organism-based; method in brief: as §1
[5] = test system: Jurkat; assay: Induction of apoptosis in human Jurkat cells assessed as reduction in procaspase-8 levels at 2 uM after 24 hrs by Western blotting; type: functional, cell-based
Method in brief: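 Jurkat cells treated 24 h; total lysates prepared in SDS–Laemmli sample buffer and immunoblotted with anti-procaspase-8 monoclonal antibody; β-actin as loading control.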

[6] = test system: Paracentrotus lividus; assay: Toxicity against Paracentrotus lividus embryo at 40 to 68 uM after 2.5 hrs; type: organism-based; conditions: in vivo; method in brief: as §1
[7] = test system: Paracentrotus lividus; assay: Antimitotic activity against Paracentrotus lividus embryo assessed as embryo spinning treated 10 to 25 mins post fertilization followed by 45 to 60 mins before the first mitotic cycle completion by sea urchin embryo assay; type: functional
[8] = test system: Paracentrotus lividus; assay: Antimitotic activity against Paracentrotus lividus embryo assessed as larval malformation at 4 to 5 uM post hatching by microscopic analysis; type: functional, organism-based; method in brief: as §1
[9] = test system: Paracentrotus lividus; assay: Antimitotic activity against Paracentrotus lividus embryo assessed as cleavage arrest treated 10 to 25 mins post fertilization followed by 45 to 60 mins before the first mitotic cycle completion by sea urchin embryo assay; type: functional
[10] = test system: A549; assay: Inhibition of microtubule polymerization in human A549 cells assessed as total disruption of interphase microtubule network at 0.1 uM after 8 hrs by immunofluorescence microscopy; type: cell-based
Method in brief: (§2)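 A549 cells incubated 8 h with compound at 0.1, 0.5, 1 and 5 μM; DMSO vehicle as negative control. Microtubules labelled by indirect immunofluorescence and examined by fluorescence microscopy. Value is the concentration giving total interphase microtubule disassembly, from three independent experiments.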

[11] = test system: Paracentrotus lividus; assay: Antimitotic activity against Paracentrotus lividus embryo assessed as cleavage alteration at 10 nM after 6 hrs post fertilization by microscopic analysis; type: functional, organism-based
[12] = test system: Paracentrotus lividus; assay: Antimitotic activity against Paracentrotus lividus embryo assessed as formation of tuberculate egg at 100 nM after 6 hrs post fertilization by microscopic analysis; type: functional, organism-based
[13] = test system: A549; assay: Inhibition of microtubule polymerization in human A549 cells assessed as total disruption of interphase microtubule network at 0.5 uM after 8 hrs by immunofluorescence microscopy; type: cell-based; method in brief: as §2
[14] = test system: A549; assay: Inhibition of microtubule polymerization in human A549 cells assessed as total disruption of interphase microtubule network at 5 uM after 8 hrs by immunofluorescence microscopy; type: cell-based; method in brief: as §2
[15] = test system: A549; assay: Cytotoxicity against human A549 cells assessed as cell viability after 24 hrs by MTT assay; type: functional, cell-based; conditions: A549, 24 h
Method in brief: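 A549 human lung carcinoma cells; growth inhibition measured by MTT assay. IC50 derived from dose-response curves, mean ± SD of three independent experiments.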

[16] = test system: A549; assay: Inhibition of microtubule polymerization in human A549 cells assessed as total disruption of interphase microtubule network at 1 uM after 8 hrs by immunofluorescence microscopy; type: cell-based; method in brief: as §2
[17] = test system: P388; assay: Cytotoxicity against mouse P388 cells assessed as cell viability after 48 hrs by trypan blue exclusion assay; type: functional, cell-based; conditions: P388, 48 h
[18] = test system: A549; assay: Cell cycle arrest in human A549 cells assessed as accumulation of cells in G2/M phase after 24 hrs by propidium iodide staining-based flow cytometry; type: functional; conditions: A549, 24 h
[19] = test system: Jurkat; assay: Induction of apoptosis in human Jurkat cells assessed as hypodyploid cells at 50 nM after 48 hrs by annexin-V FITC/7-ADD staining-based flow cytometric analysis in presence of 50 uM Z-VAD-fmk pan-caspase inhibitor; type: functional
[20] = test system: A549; assay: Cell cycle arrest in human A549 cells at 50 uM after 24 hrs using propidium iodide staining by flow cytometry; type: functional, cell-based
[21] = test system: A549; assay: Inhibition of microtubule polymerization in human A549 cells assessed as total disruption of interphase microtubule network at > 5 uM after 8 hrs by immunofluorescence microscopy; type: cell-based
[22] = test system: A549; assay: Induction of apoptosis in human A549 cells assessed as early apoptotic cells at 10 to 100 nM after 48 hrs by annexin-V FITC/7-ADD staining-based flow cytometric analysis; type: functional, cell-based
[23] = test system: A549; assay: Induction of apoptosis in human A549 cells assessed as late apoptotic cells at 10 to 100 nM after 48 hrs by annexin-V FITC/7-ADD staining-based flow cytometric analysis; type: functional, cell-based
[24] = test system: A549; assay: Induction of apoptosis in human A549 cells assessed as necrotic cells at 10 to 100 nM after 48 hrs by annexin-V FITC/7-ADD staining-based flow cytometric analysis; type: functional, cell-based
[25] = test system: Paracentrotus lividus; assay: Toxicity against Paracentrotus lividus embryo post hatching; type: organism-based; conditions: in vivo
[26] = test system: Jurkat; assay: Induction of apoptosis in human Jurkat cells assessed as reduction in procaspase-8 levels at 50 nM after 48 hrs by Western blotting; type: functional, cell-based
Method in brief: (§3)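 Jurkat cells treated at 50 nM for 24 or 48 h; untreated control, etoposide 2 μM 24 h as comparator. Total lysates prepared in SDS-Laemmli buffer and immunoblotted with monoclonal anti-caspase-9, anti-caspase-2 and anti-procaspase-8 antibodies. β-Actin served as loading control.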

[27] = test system: Jurkat; assay: Induction of apoptosis in human Jurkat cells assessed as procaspase-9 cleavage at 50 nM after 24 hrs by Western blotting; type: functional, cell-based; method in brief: as §3
[28] = test system: Jurkat; assay: Cell cycle arrest in human Jurkat cells assessed as accumulation of cells in G2/M phase at 20 nM after 24 hrs by propidium iodide staining-based flow cytometry; type: functional
Method in brief: (§4)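 Jurkat cells treated for 24 h, then stained with propidium iodide. DNA content analysed by flow cytometry for cell-cycle distribution.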

[29] = test system: Jurkat; assay: Induction of apoptosis in human Jurkat cells assessed as cells with active form of caspase-3 at 50 nM after 48 hrs by annexin-V FITC/7-ADD staining-based flow cytometric analysis (reference value: 7.1%); type: functional
[30] = test system: Jurkat; assay: Induction of apoptosis in human Jurkat cells assessed as procaspase-9 cleavage at 50 nM after 48 hrs by Western blotting; type: functional, cell-based; method in brief: as §3
[31] = test system: Jurkat; assay: Induction of apoptosis in human Jurkat cells assessed as hypodyploid cells at 50 nM after 48 hrs by annexin-V FITC/7-ADD staining-based flow cytometric analysis (reference value: 12.2%); type: functional
[32] = test system: Jurkat; assay: Induction of apoptosis in human Jurkat cells assessed as PARP cleavage at 50 nM after 48 hrs by annexin-V FITC/7-ADD staining-based flow cytometric analysis (reference value: 6.5%); type: functional
[33] = test system: Jurkat; assay: Induction of apoptosis in human Jurkat cells assessed as procaspase-2 cleavage at 50 nM after 24 hrs by Western blotting; type: functional, cell-based; method in brief: as §3
[34] = test system: Jurkat; assay: Cytotoxicity against human Jurkat cells assessed as cell viability after 48 hrs by trypan blue exclusion assay; type: functional, cell-based
Method in brief: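 Jurkat T-leukemia cells; proliferation inhibition measured by trypan blue assay, giving IC50.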

[35] = test system: Jurkat; assay: Induction of apoptosis in human Jurkat cells assessed as procaspase-2 cleavage at 50 nM after 48 hrs by Western blotting; type: functional, cell-based; method in brief: as §3
[36] = test system: Jurkat; assay: Cell cycle arrest in human Jurkat cells assessed as accumulation of cells in G2/M phase at 25 nM after 24 hrs by propidium iodide staining-based flow cytometry; type: functional; method in brief: as §4

SMILES	EC [2] [nM]	EC [7] [nM]	EC [9] [nM]	inhibition [10]	inhibition [13]	inhibition [14]	IC50 [15] [nM]	inhibition [16]	EC50 [18] [nM]	further results
COc1cc([C@@H]2c3cc4c(cc3[C@@H](O[C@@H]3O[C@@H]5CO[C@@H](C)O[C@H]5[C@H](O)[C@H]3O)[C@H]3COC(=O)[C@H]23)OCO4)cc(OC)c1O [ETOPOSIDE]	2000	>68000	>68000	–	–	–	–	–	–	Activity [1]: Active; Activity [3]: Active; Activity [4]: Active; Activity [5]: Active; Activity [6]: Toxic; Activity [8]: Active
COc1cc(C2C3=C(COC3=O)Nc3cc4c(cc32)OCO4)cc2c1OCO2 (racemic)	5	50	50	Active	Active	Active	55.2	Active	–	Activity [11]: Active; Activity [12]: Active
COc1ccc(C2C3=C(COC3=O)Nc3cc4c(cc32)OCO4)cc1OC (stereo not given)	5	2000	100	Active	Active	Active	596	Active	230	IC50 [17]: 131 nM
COC(=O)C[C@H](NC(=O)[C@H](C)NC(=O)[C@@H](NC(=O)OCc1ccccc1)C(C)C)C(=O)CF (Cbz-Val-Ala-Asp(OMe)-CH2F)	–	–	–	–	–	–	–	–	–	Activity [19]: 28.4%
COc1cc(-c2c3c(nc4cc5c(cc24)OCO5)COC3=O)cc(OC)c1OC	>4000	>4000	>4000	–	–	–	11900	–	–	Activity [20]: inactive; inhibition [21]: Active; IC50 [17]: > 253000 nM
COc1cc(C2C3=C(COC3=O)Nc3cc4c(cc32)OCO4)cc(OC)c1OC (stereo not given)	50	2000	500	Active	Active	Active	2.71	Active	16.2	Activity [22]: Active; Activity [23]: inactive; Activity [24]: Active
COc1cc(C2C3=C(COC3=O)Nc3cc4c(cc32)CCCC4)cc(OC)c1OC (stereo not given)	50	100	200	Active	Active	Active	56.5	Active	–	Activity [25]: Toxic
COc1ccc2c(c1)NC1=C(C(=O)OC1)C2c1cc(OC)c2c(c1)OCO2 (stereo not given)	0.5	50	5	Active	Active	Active	15.1	Active	–	Activity [26]: inactive; Activity [27]: Active; Activity [28]: Active; Activity [29]: 27.8%; Activity [30]: Active; Activity [31]: 54.9%; Activity [32]: 38.3%; Activity [33]: Active; IC50 [34]: 17.5 nM; Activity [35]: Active
COc1cc([C@@H]2c3cc4c(cc3[C@H](O)[C@H]3COC(=O)[C@H]23)OCO4)cc(OC)c1OC [PODOFILOX]	20	500	50	Active	Active	Active	7.47	Active	16.5	Activity [26]: inactive; Activity [27]: Active; Activity [29]: 28%; Activity [36]: Active; Activity [30]: Active; Activity [31]: 55.6%; Activity [32]: 40.7%; Activity [33]: Active; IC50 [34]: 25 nM; Activity [35]: Active
